Measured values taken from ChEMBL document CHEMBL1150428, “CYP53A15 of Cochliobolus lunatus, a target for natural antifungal compounds” (J Med Chem, 2008).
In brackets after ≈: the same amount, converted by molar mass.

Key:
[1] = system: Curvularia lunata; experiment: Antifungal activity against Cochliobolus lunatus delta bph at 5 mM assessed as initial growth inhibition time; type: functional
Method in brief: (§1)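 Δbph deletion strain of C. lunatus (bph gene replaced by hph, hygromycin-selected) on agar with 5 mM test compound, in triplicate. Plates centrally inoculated with 7 mm mycelial disks from a 48 h culture. Radial growth rate (mm/h) measured; initial growth inhibition time (h) taken as the intercept of the extrapolated linear growth phase at 7 mm.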

[2] = system: Curvularia lunata; experiment: Antifungal activity against Cochliobolus lunatus at 5 mM assessed as initial growth inhibition time; type: functional
Method in brief: (§2)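 C. lunatus m118 on agar plates in triplicate, each inhibitor at 5 mM alone or at 5 mM combined with 0.1 mM benzoic acid. Plates centrally inoculated with 7 mm mycelial disks taken from a 48 h solid culture. Radial growth rate (mm/h) from colony diameter over time. Initial growth inhibition time (h) is the time-axis intercept of the linear growth phase extrapolated to 7 mm diameter.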

[3] = system: Curvularia lunata; experiment: Antifungal activity against Cochliobolus lunatus at 5 mM assessed as radial growth rate; type: functional; method in brief: as §2
[4] = system: Curvularia lunata; experiment: Antifungal activity against Cochliobolus lunatus delta bph at 5 mM assessed as radial growth rate; type: functional; method in brief: as §1
[5] = Inhibition of Cochliobolus lunatus CYP53A15 expressed in Escherichia coli; set-up: species or system Curvularia lunata
Method in brief: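 His-tagged CYP53A15 from E. coli C43(DE3), Ni-NTA purified, reconstituted with rabbit liver NADPH-P450 reductase and DLPC in pH 7.4 phosphate. Reaction started with 1 mM NADPH and benzoate. para-Hydroxybenzoate formation quantified by HPLC of quenched reactions over time. Enzyme at 5 µM, inhibitors at 300 and 600 µM. Kinetic constants from simultaneous progress-curve analysis.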

[6] = system: Curvularia lunata; experiment: Antifungal activity against Cochliobolus lunatus at 0.1 mM assessed as initial growth inhibition time; type: functional; method in brief: as §2
[7] = system: Curvularia lunata; experiment: Antifungal activity against Cochliobolus lunatus at 0.1 mM assessed as radial growth rate; type: functional; method in brief: as §2
[8] = system: Curvularia lunata; experiment: Antifungal activity against Cochliobolus lunatus; type: functional
Method in brief: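 C. lunatus m118 (wild type). MIC, the lowest concentration preventing visible growth after overnight incubation, determined by the Radford method.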

MIC [8] [mM]	SMILES	Activity [1] [h]	Activity [2] [h]	Activity [3] [millimeter/hr]	Activity [4] [millimeter/hr]	Ki [5] [µM]	Activity [6] [h]	Activity [7] [millimeter/hr]
	C/C=C\c1ccc(O)c(OC)c1 [ISOEUGENOL]	>1800	56	0.29	0	14.2		
	COc1cc(C=O)ccc1O [VANILLIN]		12	0.55		29.7		
5 (≈ 611 µg/mL)	O=C(O)c1ccccc1 [BENZOIC ACID]	>1800	56	0.22	0		12	0.55
	Cc1ccc(C(C)C)c(O)c1 [THYMOL]					8.2		
	C=CCc1ccc(O)c(OC)c1 [EUGENOL]		20	0.57		26.2		
